Experimental data published in ChEMBL document CHEMBL2177098, “Synthesis and evaluation of novel ¹⁸F labeled 2-pyridinylbenzoxazole and 2-pyridinylbenzothiazole derivatives as ligands for positron emission tomography (PET) imaging of β-amyloid plaques” (J Med Chem, 2012).
Calls of active or inactive are those of the source. The rule behind the calls is not given here.

Columns and labels:
[1] = Displacement of [125I]-IMPY from amyloid beta (1 to 42) fibrils after 2 hrs by gamma-counting analysis
Outline: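 Competition binding with aggregated Aβ1-42 fibrils and [125I]IMPY (60000−100000 cpm/100 μL) in 0.05% BSA (1 mL total); inhibitors 10⁻⁴−10^−8.5 M in ethanol. Incubated 37 °C for 2 h, then GF/B vacuum filtration with PBS (0.02 M, pH 7.4) washes and γ counting. Three repeats; IC50 converted to Ki by Cheng−Prusoff.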

Mus musculus [2] = species on record: Mus musculus; assay: Binding affinity to amyloid beta plaques in transgenic C57BL6 mouse hippocampus expressing APP Swedish mutant/PSEN1 at 370 KBq/100 ul after 1 hr by autoradiographic analysis; format: tissue-based; conditions: tested as the 18F-labelled form
Outline: (§1)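 Paraffin brain sections from 12-month-old Tg mice (C57BL6, APPswe/PSEN1) and age-matched controls, deparaffinized through xylene and graded ethanol, then PBS (0.2 M, pH 7.4) 30 min. Incubated with 18F tracer (370 KBq per 100 μL) 1 h at room temperature, washed in 40% EtOH, rinsed in water, then phosphor plate exposure 2 h. The same sections were afterwards stained with 0.125% thioflavin S in 10% EtOH for 3 min and washed in 40% EtOH.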

Mus musculus [3] = species on record: Mus musculus; assay: Binding affinity to amyloid beta plaques in transgenic C57BL6 mouse cortex expressing APP Swedish mutant/PSEN1 at 370 KBq/100 ul after 1 hr by autoradiographic analysis; conditions: tested as the 18F-labelled form; outline: as §1
Mus musculus [4] = species on record: Mus musculus; assay: Binding affinity to amyloid beta plaques in transgenic C57BL6 mouse cortex expressing APP Swedish mutant/PSEN1 at 370 KBq/100 ul after 1 hr by thioflavinS-staining method; conditions: tested as the 18F-labelled form; outline: as §1
Mus musculus [5] = species on record: Mus musculus; assay: Binding affinity to amyloid beta plaques in transgenic C57BL6 mouse hippocampus expressing APP Swedish mutant/PSEN1 at 370 KBq/100 ul after 1 hr by thioflavinS-staining method; format: tissue-based; conditions: tested as the 18F-labelled form; outline: as §1

CN(C)c1ccc(-c2nc3cc(OCCF)ccc3o2)cn1
Ki [1]: 2.7 nM
Activity (Mus musculus [2]): Active
Activity (Mus musculus [3]): Active
Activity (Mus musculus [4]): Active
Activity (Mus musculus [5]): Active
